# In the EternaBench riboswitch data:
# System: MS2 coat protein
# Experiment: apparent Kd, MS2 coat protein; higher = weaker binding; RNA-MaP array; tryptophan 2.4 mM where present
# Procedure, shortened: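 Each design was made on Illumina sequencing-chip clusters by stalled E. coli RNA polymerase and titrated with SNAP-549-labelled MS2 coat protein from 0.7 or 1.5 nM, doubling to 3 µM, in the absence and then the presence of constant ligand. The buffer was 100 mM Tris-HCl pH 7.5, 80 mM KCl, 4 mM MgCl2, BSA, DTT, yeast tRNA and Tween-20. The apparent Kd is the median of filtered per-cluster fits of binding curves, with green signal normalised to red-channel RNA signal and control-cluster median Fmax.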
# [1] = designed as: OFF switch for tryptophan, no ligand
# [2] = ligand present: tryptophan, designed as: OFF switch for tryptophan
# [3] = designed as: ON switch for tryptophan, no ligand
# [4] = ligand present: tryptophan, designed as: ON switch for tryptophan
Sequence,apparent Kd [1] [µM],apparent Kd [2] [µM],apparent Kd [3] [µM],apparent Kd [4] [µM]
GCUGCAGCUACGGCCGCCACUGUUACGUGAGACAUGAGGAUCACCCAUGUUGAUGUUUUACGGUAUAGGACCGGGUAGUUGUAGU,0.0097,0.0134,,
UCGUUGAAGUCGGCCGCCACUGAACUCAUGUUCAACAUGAGGAUCACCCAUGUACCUUAUUUUAACAGGACCGGGACUUUGACGA,0.167,0.155,,
AAUACCGGAUCGGCCGCCACUGGUUGGCCCUGUGUACAUGAGGAUCACCCAUGUCCAUCCCAGACCAGGACCGGGAUCUUUGUGU,,,0.0158,0.0104
AACAUGAGGAUCACCCAUGUGUCCUCGAAACGAGGACCGGUACGGCCGCCACUCGGCGUAUGUUGACGAAAAGUCAGCAUACGCA,0.192,0.737,,
CCUAUGCAGUCGGCCGCCACUGAACAUGAGGAUCACCCAUGUAAUUAAAAUUAAGGUCCUAAAAUCAGGACCGGGACUGUAUAGG,0.0385,0.237,,
AGAGUCUAGUCGGCCGCCACUCAUGUCCAAUGGACAUGAGGAUCACCCAUGUACCAAAGGUACAUGAGGACCGGGACUGGACUCA,,,0.0477,0.00757
UAAACUACACAUGAGGAUCACCCAUGUGGCCGAGGACCGGUACGGCCGCCACUCGUGUGUUAAUAAUAGAACUGCAAGGUUCUGU,,,0.183,0.0752
CGCGCGACAUGAGGAUCACCCAUGUUCCCUCGAGGACCGGUACGGCCGCCACUCGAGGACAUGAGCAUCAGCCAUGUACCGGUCA,,,0.0517,0.131
CACGAAAGAUCGGCCGCCACUAUUUGAUGUGUUCUUUCACAUGAGGAUCACCCAUGUUCUUAUUUUAGGACCGGGAUUGAGCGUG,0.0948,0.0693,,
AGCACUGUGACGGCCGCCACUACAUAACAUGGGUGGUCAGGUUCAUUACAUGAGGAUCACCCAUGUAGGACCGGGUCUCAGUGCA,0.0101,0.00835,,
GGUGGACUUUCGGCCGCCACUGAGAGAGUCGUGUGAACAUGAGGAUCACCCAUGUAAUAUAUAUACAGGACCGGGAGGGUUGUCC,0.0159,0.0159,,
AGCACUGUGACGGCCGCCACUAUAUUAGGGUGGUCAGGUUCAUAAAUACAUGAGGAUCACCCAUGUAGGACCGGGUCUCAGUGCA,0.00948,0.00988,,
UAAUAAGUACCGGUCCUCAGAUCCUCAUGACGAGGACCGGUACGGCCGCCACUCGAAACAUGAGGAUCACCCAUGUAAUAAUAAC,0.0274,0.0194,,
GCAUCCUAGUCGGCCGCCACUGGUAUGAACACCUUCACCCGUGUGCACAUGAGGAUCACCCAUGUUAGGACCGGGACUAGGAUGC,,,0.00903,0.0093
CGAAUAUAGACGGCCGCCACUCUACAAACAUGAGGAUCACCCAUGUUCACAUAGUGGAAACACAUGAGGACCGGGUCAUAGGCUU,,,0.0226,0.0171
CCUCAAUAGACGGCCGCCACUGAAACAUGAGGAUACAUGAGGAUCACCCAUGUGGGUGUGUUACGCAGGACCGGGUCAAGACCCG,,,0.207,0.336
GUUAUUAGAAAACUAAUAACAGUGGGUGAACGAGGACCGGUACGGCCGCCACUCGGACAUGAGGAUCACCCAUGUCCAUGUGAAA,0.0154,0.0327,,
CCUAUGCAGUCGGCCGCCACUGAAAACAGCCUCAAAAUAAAUAUAACAUGAGGAUCACCCAUGUACAGGACCGGGACUGUAUAGG,0.147,0.0796,,
GGGUGGUAGGCGGCCGCCACUGAUUUUCAUUCCUGGAUGACAUGAGGAUCACCCAUGUUUACGGGCAGGACCGGGCCUGCUGUGG,,,0.0573,0.0465
AGAAUAUAGUCGGCCGCCACUCUACAUACAUGAGGAUCACCCAUGUUUACAUAGUGAAUAUACAUGAGGACCGGGACAUAGGCAU,,,0.0218,0.0134
AGCCACUCGAGUGAUCCUCACGAGUGGCUACGAGGACCGGUACGGCCGCCACUCGAAUUAACAUGAGGAUCACCCAUGUAAUCUC,,,0.102,0.0459
